From ChEMBL document CHEMBL3227954, “Synthesis of imidazolidinediones and oxazolidinediones from cyclization of propargylureas and propargyl carbamates” (J Med Chem, 1979)
Activity calls are given as the source filed them.

What was measured:
Mus musculus [1] = species: Mus musculus; assay: Anticonvulsant activity in mouse assessed as protection against maximal electroshock-induced seizures; format: functional
[2] = Toxicity in mouse; format: organism-based; conditions: in vivo
Summary of the method: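 Toxicity in mice from the NINCDS screens, expressed as TD50: dose toxic in 50% of screens, in mg/kg.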

Mus musculus [3] = assay: Anticonvulsant activity in mouse assessed as protection against subcutaneous pentylenetetrazole-induced seizures; format: functional; conditions: sc
Summary of the method: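 Mice screened in the NINCDS program for subcutaneous metrazole (pentylenetetrazole) seizure threshold (scMet) protection; ED50 taken as dose effective in 50% of test animals, in mg/kg.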

| SMILES | Activity (Mus musculus [1]) | further results |
| --- | --- | --- |
| CCN(CC)CCN1C(=O)NC(C)(C)C1=O | inactive | – |
| CCN(CC)CCN1C(=O)NC(c2ccccc2)(c2ccccc2)C1=O | – | ED50 (Mus musculus [1]): 80 mg/kg |
| CC(=O)N1C(=O)N(C(C)(C)C)C(=O)C1(C)C | – | TD50 [2]: ≤ 30 mg/kg |
| CC1(C)OC(=O)N(C(C)(C)C)C1=O | inactive | – |
| Cc1ccc(S(=O)(=O)N2C(=O)NC(C)(C)C2=O)cc1 | inactive | – |
| CC1(C)NC(=O)N(C(C)(C)C)C1=O | – | ED50 (Mus musculus [3]): 130 mg/kg; TD50 [2]: 343 mg/kg |
| CC1(C)NC(=O)N(C23CC4CC(CC(C4)C2)C3)C1=O | inactive | – |
| CN1C(=O)N(C(C)(C)C)C(=O)C1(C)C | inactive | – |
| CCN(CC)CCN1C(=O)N(CCN(CC)CC)C(c2ccccc2)(c2ccccc2)C1=O | inactive | – |
